Measurements reported in ChEMBL document CHEMBL1154319, “Further studies on the chemistry of the flustra alkaloids from the bryozoan Flustra foliacea” (2009).
Active and inactive are the calls of the source. The calls are words filed in the database; no cut-off is given here.

Assays:
[1] = test system: Cyberlindnera jadinii; assay: Antifungal activity against Candida utilis ATCC 9950 at 1.4 mol by disk diffusion method; assay type: functional
Method in brief: (§1)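 Compound dissolved in MeOH, applied to a 6 mm filter-paper disk and air-dried. Disk placed on an agar plate overgrown with the test organism. Growth-inhibition zone measured from the outer edge of the disk.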

[2] = test system: Cyberlindnera jadinii; assay: Antifungal activity against Candida utilis ATCC 9950 at 0.9 mol by disk diffusion method; assay type: functional, organism-based; method in brief: as §1
[3] = test system: Escherichia coli; assay: Antibacterial activity against Escherichia coli ATCC 11775 at 0.9 mol by disk diffusion method; assay type: functional, organism-based; method in brief: as §1
[4] = test system: Saccharomyces cerevisiae; assay: Antifungal activity against Saccharomyces cerevisiae ATCC 9763 at 0.9 mol by disk diffusion method; assay type: functional, organism-based; method in brief: as §1
[5] = test system: Micrococcus luteus; assay: Antibacterial activity against Micrococcus luteus ATCC 49732 at 0.9 mol by disk diffusion method; assay type: functional, organism-based; method in brief: as §1
[6] = test system: Micrococcus luteus; assay: Antibacterial activity against Micrococcus luteus ATCC 49732 at 0.7 mol by disk diffusion method; assay type: functional, organism-based; method in brief: as §1
[7] = test system: Escherichia coli; assay: Antibacterial activity against Escherichia coli ATCC 11775 at 0.7 mol by disk diffusion method; assay type: functional, organism-based; method in brief: as §1
[8] = test system: Saccharomyces cerevisiae; assay: Antifungal activity against Saccharomyces cerevisiae ATCC 9763 at 0.7 mol by disk diffusion method; assay type: functional, organism-based; method in brief: as §1
[9] = test system: Cyberlindnera jadinii; assay: Antifungal activity against Candida utilis ATCC 9950 at 0.7 mol by disk diffusion method; assay type: functional, organism-based; method in brief: as §1
[10] = test system: Micrococcus luteus; assay: Antibacterial activity against Micrococcus luteus ATCC 49732 at 1.2 mol by disk diffusion method; assay type: functional; method in brief: as §1
[11] = test system: Saccharomyces cerevisiae; assay: Antifungal activity against Saccharomyces cerevisiae ATCC 9763 at 1.2 mol by disk diffusion method; assay type: functional; method in brief: as §1
[12] = test system: Escherichia coli; assay: Antibacterial activity against Escherichia coli ATCC 11775 at 1.2 mol by disk diffusion method; assay type: functional; method in brief: as §1
[13] = test system: Cyberlindnera jadinii; assay: Antifungal activity against Candida utilis ATCC 9950 at 1.2 mol by disk diffusion method; assay type: functional; method in brief: as §1
[14] = test system: Escherichia coli; assay: Antibacterial activity against Escherichia coli ATCC 11775 at 1.3 mol by disk diffusion method; assay type: functional; method in brief: as §1
[15] = test system: Saccharomyces cerevisiae; assay: Antifungal activity against Saccharomyces cerevisiae ATCC 9763 at 1.3 mol by disk diffusion method; assay type: functional; method in brief: as §1
[16] = test system: Micrococcus luteus; assay: Antibacterial activity against Micrococcus luteus ATCC 49732 at 1.3 mol by disk diffusion method; assay type: functional; method in brief: as §1
[17] = test system: Cyberlindnera jadinii; assay: Antifungal activity against Candida utilis ATCC 9950 at 1.3 mol by disk diffusion method; assay type: functional; method in brief: as §1
[18] = test system: Cyberlindnera jadinii; assay: Antifungal activity against Candida utilis ATCC 9950 at 1.5 mol by disk diffusion method; assay type: functional; method in brief: as §1
[19] = test system: Saccharomyces cerevisiae; assay: Antifungal activity against Saccharomyces cerevisiae ATCC 9763 at 1.5 mol by disk diffusion method; assay type: functional; method in brief: as §1
[20] = test system: Escherichia coli; assay: Antibacterial activity against Escherichia coli ATCC 11775 at 1.5 mol by disk diffusion method; assay type: functional; method in brief: as §1
[21] = test system: Micrococcus luteus; assay: Antibacterial activity against Micrococcus luteus ATCC 49732 at 1.5 mol by disk diffusion method; assay type: functional; method in brief: as §1

Question: How did the “inhibition zone (IZ)” value [1] turn out when `C=CC(C)(C)[C@@]12CCN(C)[C@@H]1N(C(C)=O)c1cc(Br)ccc12` [FLUSTRAMINE F] was run?
Answer: The value was 18 mm.

Question: What does the source list for `C=CC(C)(C)[C@@]12CCN(C)[C@@H]1N(CN1c3cc(Br)ccc3[C@]3(C(C)(C)C=C)CCN(C)[C@H]13)c1cc(Br)ccc12`?
Answer: inhibition zone (IZ) [2]: inactive; inhibition zone (IZ) [3]: inactive; inhibition zone (IZ) [4]: inactive; inhibition zone (IZ) [5]: inactive

Question: `C=CC(C)(C)[C@@]12CCN(C)[C@@H]1N(Cc1cc(Br)c3c(c1O)[C@]1(C/C=C(\C)CCC=C(C)C)CCN(C)[C@@H]1N3)c1cc(Br)ccc12` was tested. Which “inhibition zone (IZ)” value [6] did it give?
Answer: The value was “inactive”.

Question: What about the “inhibition zone (IZ)” value [7] of the same compound?
Answer: The value was “inactive”.

Question: And the “inhibition zone (IZ)” value [8]?
Answer: Its value is “inactive”.

Question: What about the “inhibition zone (IZ)” value [9] of the same compound?
Answer: Its value is “inactive”.

Question: `CC(C)=CCc1cc(Br)c2c(c1O)[C@]1(CC=C(C)C)CCN(C)[C@@H]1N2` [FLUSTRAMINE L] was tested. Which “inhibition zone (IZ)” value [10] did it give?
Answer: The value was 25 mm.

Question: What about the “inhibition zone (IZ)” value [11] of the same compound?
Answer: Its value is 20 mm.

Question: And the “inhibition zone (IZ)” value [12]?
Answer: Its value is 24 mm.

Question: And the “inhibition zone (IZ)” value [13]?
Answer: The value was 30 mm.

Question: Which “inhibition zone (IZ)” value [14] does the source give for `CC(C)=CCC/C(C)=C/C[C@@]12CCN(C)[C@@H]1Nc1cccc(O)c12` [DEBROMOFLUSTRAMINE H] here?
Answer: Its value is 22 mm.

Question: And the “inhibition zone (IZ)” value [15]?
Answer: Its value is 16 mm.

Question: And the “inhibition zone (IZ)” value [16]?
Answer: Its value is 23 mm.

Question: And the “inhibition zone (IZ)” value [17]?
Answer: The value was 28 mm.

Question: With `CC(C)=CC[C@@]12CCN(C)[C@@H]1Nc1c(Br)ccc(O)c12` [FLUSTRAMINE I] as the compound, how does the “inhibition zone (IZ)” value [18] read?
Answer: The value was 29 mm.

Question: What about the “inhibition zone (IZ)” value [19] of the same compound?
Answer: Its value is 15 mm.

Question: And the “inhibition zone (IZ)” value [20]?
Answer: Its value is 25 mm.

Question: And the “inhibition zone (IZ)” value [21]?
Answer: The value was 29 mm.
